Experiments:
[1] = folding enthalpy; higher = less favourable; fluorescence melt of hairpins on a sequencing array, two-state fit; conditions: sodium 0.088 M
Procedure, shortened: (§1)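 In 50 mM Na-HEPES pH 8.0 containing 25 mM NaCl, hairpins from the library on a sequenced MiSeq flow cell were imaged for Cy3 fluorescence at 2.5 °C steps up to 60 °C, with Cy3 and quencher oligos annealed. After normalisation to pre-quench Cy3 and to control constructs, two-state fits with bootstrapping gave melting temperature and folding enthalpy. Four replicates were combined by inverse-variance weighting, and fitted temperatures were shifted up by 9.35 °C to match UV melts.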

[2] = melting temperature; fluorescence melt of hairpins on a sequencing array, two-state fit, raised by 9.35 °C to match UV melts; conditions: sodium 0.088 M
Procedure, shortened: as §1

| Sequence | folding enthalpy [1] | Tm [2] |
| --- | --- | --- |
| GACAACCGAAAGGTCGTC (((.(((....))).))) | -38.6 kcal/mol | 49.5 °C |
| GACAACCGAAAGGTGTC (((.(((....)))))) | -24.8 kcal/mol | 53.9 °C |
| GACAACGAAAGTTACGTC ((((((....)))..))) | -12.5 kcal/mol | 30.6 °C |
| GACAACGAAAGTTAGGTC ((((((....)))..))) | -14.6 kcal/mol | 33.7 °C |
| GACAACGAAAGTTATGTC ((((((....)))..))) | -17.8 kcal/mol | 32.3 °C |
| GACAACGAAAGTTTGTC ((((((....))).))) | -27.6 kcal/mol | 47.3 °C |
| GACAAGGAAACTTGTC ((((((....)))))) | -43.8 kcal/mol | 51.8 °C |
| GACAATACGAAAGTAGTC (((..(((....)))))) | -16.4 kcal/mol | 30.3 °C |
| GACACACGAAAGTGAGTC (((.(((....))).))) | -31 kcal/mol | 56.1 °C |
| GACACAGGAAACTGTATC ((.((((....)))).)) | -14.1 kcal/mol | 28.3 °C |
| GACACCCCGAAAGGGGTC (((..(((....)))))) | -6.64 kcal/mol | 37.7 °C |
| GACACCCGAAAGGGGTC (((.(((....)))))) | -18.5 kcal/mol | 54.8 °C |
| GACACCGAAAGGTATGTC ((((((....)))..))) | -19.6 kcal/mol | 39.2 °C |
| GACACCGAAAGGTTCGTC ((((((....)))..))) | -20.4 kcal/mol | 41.2 °C |
| GACACCGGAAACGGCATC ((..(((....)))..)) | -9.17 kcal/mol | 25.4 °C |
| GACACCGGAAACGGTACC (..((((....))))..) | -10.5 kcal/mol | 24.2 °C |
| GACACCGGAAACGGTATC ((.((((....)))).)) | -15.9 kcal/mol | 36.1 °C |
| GACACCGGAAACGGTGCC (.(((((....))))).) | -13.4 kcal/mol | 48.8 °C |
| GACACGCGAAAGCGAGTC (((.(((....))).))) | -24.3 kcal/mol | 60.5 °C |
| GACACGCGAAAGCGCGTC (((.(((....))).))) | -25.2 kcal/mol | 63.9 °C |
| GACACGGGAAACTGTGTC (((((.(....).))))) | -42.2 kcal/mol | 53.5 °C |
| GACACTCCGAAAGGAGTC (((..(((....)))))) | -7.77 kcal/mol | 32 °C |
| GACACTGGAAACAGCGTC (((.(((....))).))) | -35.2 kcal/mol | 46.4 °C |

| Sequence | folding enthalpy [1] | Tm [2] |
| --- | --- | --- |
| GACACTGGAAACAGTGCC (.(((((....))))).) | -14.8 kcal/mol | 43.2 °C |
| GACAGCCCGAAAGGGGTC (((..(((....)))))) | -11.4 kcal/mol | 34.6 °C |
| GACAGCGAAAGCTAGTC ((((((....))).))) | -22.6 kcal/mol | 51.2 °C |
| GACAGCGAAAGCTCAGTC ((((((....)))..))) | -11.5 kcal/mol | 38.7 °C |
| GACAGCGAAAGCTTAGTC ((((((....)))..))) | -19 kcal/mol | 38.1 °C |
| GACAGCGAAAGCTTTGTC ((((((....)))..))) | -16 kcal/mol | 37.5 °C |
| GACAGCGCGAAAGCGGTC (((..(((....)))))) | -11.4 kcal/mol | 41.8 °C |
| GACAGGCGAAAGCCAGTC (((.(((....))).))) | -25.8 kcal/mol | 58.1 °C |
| GACAGGCGAAAGCCCGTC (((.(((....))).))) | -22.3 kcal/mol | 52.9 °C |
| GACAGGGGAAACCCTATC ((.((((....)))).)) | -12.8 kcal/mol | 28 °C |
| GACAGGGGAAACCCTGTC (((((((....))))))) | -42.6 kcal/mol | 66.4 °C |
| GACAGTGGAAACACTGCC (.(((((....))))).) | -14.5 kcal/mol | 46 °C |
| GACAGTGGAAACATTGTC ((((.((....)).)))) | -32.4 kcal/mol | 43 °C |
| GACATACCGAAAGGTGTC (((..(((....)))))) | -18.2 kcal/mol | 41.3 °C |
| GACATAGGAAACTACGTC (((.(((....))).))) | -15.1 kcal/mol | 30 °C |
| GACATCACGAAAGTGGTC (((..(((....)))))) | -14.5 kcal/mol | 34.7 °C |
| GACATCCGAAAGGAGTC (((.(((....)))))) | -21.2 kcal/mol | 45.4 °C |
| GACATCGGAAACAATGTC (((((.(....).))))) | -33 kcal/mol | 34.1 °C |
| GACATCGGAAACGATGCC (.(((((....))))).) | -12.5 kcal/mol | 44.9 °C |
| GACATGCGAAAGCAGTC (((.(((....)))))) | -16.9 kcal/mol | 51.9 °C |
| GACATGGGAAACCATATC ((.((((....)))).)) | -14 kcal/mol | 28 °C |
| GACATTGAAAAATGTC ((((((....)))))) | -31.1 kcal/mol | 50.3 °C |
| GACATTGGAAACAATGCC (.(((((....))))).) | -21.5 kcal/mol | 38.1 °C |

| Sequence | folding enthalpy [1] | Tm [2] |
| --- | --- | --- |
| GACCAACGAAAGTTCGTC (((.(((....))).))) | -24.4 kcal/mol | 34.9 °C |
| GACCAACGAAAGTTTGTC (((.(((....))).))) | -26.9 kcal/mol | 41.7 °C |
| GACCACACGAAAGTGGTC (((..(((....)))))) | -30.9 kcal/mol | 57 °C |
| GACCACCGAAAGGTAGTC (((.(((....))).))) | -31.6 kcal/mol | 47 °C |
| GACCACGAAAGTGAAGTC ((((((....)))..))) | -21.7 kcal/mol | 40.2 °C |
| GACCACGAAAGTGCGGTC ((((((....)))..))) | -19.3 kcal/mol | 43.2 °C |
| GACCACGAAAGTGGAGTC ((((((....)))..))) | -11.5 kcal/mol | 38.4 °C |
| GACCACGAAAGTGGCGTC ((((((....)))..))) | -12.5 kcal/mol | 45.6 °C |
| GACCACGCGAAAGCGGTC (((..(((....)))))) | -13.2 kcal/mol | 47.3 °C |
| GACCAGGGAAACCCGGTC ((((.((....)).)))) | -37.7 kcal/mol | 50.1 °C |
| GACCAGGGAAACTTGGTC (((((.(....).))))) | -37.8 kcal/mol | 47.8 °C |
| GACCATCCGAAAGGAGTC (((..(((....)))))) | -14.4 kcal/mol | 26.4 °C |
| GACCATGGAAACATGATC ((.((((....)))).)) | -23.2 kcal/mol | 35.4 °C |
| GACCCAGGAAACTAGGTC ((((.((....)).)))) | -26.7 kcal/mol | 36 °C |
| GACCCCGAAAGGGTCGTC ((((((....)))..))) | -24.6 kcal/mol | 58.2 °C |
| GACCCCGGAAACAGGGTC (((((.(....).))))) | -29.5 kcal/mol | 48.8 °C |
| GACCCCGGAAACGGGATC ((.((((....)))).)) | -16.3 kcal/mol | 45.8 °C |
| GACCCGCGAAAGCGAGTC (((.(((....))).))) | -26.7 kcal/mol | 55.7 °C |
| GACCCTGGAAACAGAGTC (((.(((....))).))) | -29.5 kcal/mol | 36.6 °C |
| GACCGACCGAAAGGTGTC (((..(((....)))))) | -15.8 kcal/mol | 35.9 °C |
| GACCGACGAAAGTCCGTC (((.(((....))).))) | -23.9 kcal/mol | 43.1 °C |
| GACCGAGGAAACTCGACC (..((((....))))..) | -14.3 kcal/mol | 26.6 °C |
| GACCGAGGAAACTTGGTC ((((.((....)).)))) | -32.5 kcal/mol | 50.1 °C |

| Sequence | folding enthalpy [1] | Tm [2] |
| --- | --- | --- |
| GACCGCGAAAGCGAGTC ((((((....))).))) | -20 kcal/mol | 64.1 °C |
| GACCGCGAAAGCGATGTC ((((((....)))..))) | -14.9 kcal/mol | 44.3 °C |
| GACCGCGAAAGCGCTGTC ((((((....)))..))) | -14.3 kcal/mol | 39 °C |
| GACCGGGGAAACCCGGCC (.(((((....))))).) | -11.2 kcal/mol | 50.4 °C |
| GACCTACCGAAAGGTGTC (((..(((....)))))) | -18 kcal/mol | 30.8 °C |
| GACCTACGAAAGTAGTC (((.(((....)))))) | -17.3 kcal/mol | 42.1 °C |
| GACCTAGAAATAGGTC ((((((....)))))) | -35.6 kcal/mol | 51.3 °C |
| GACCTCGGAAACGAAGTC (((.(((....))).))) | -24.9 kcal/mol | 34.7 °C |
| GACCTCGGAAACGAGACC (..((((....))))..) | -11.8 kcal/mol | 26.1 °C |
| GACCTCGGAAACGAGATC ((.((((....)))).)) | -20.3 kcal/mol | 40.5 °C |
| GACCTGGGAAACCAGATC ((.((((....)))).)) | -22.5 kcal/mol | 36.1 °C |
| GACCTGGGAAACTAGGTC (((((.(....).))))) | -42.5 kcal/mol | 50.1 °C |
| GACCTTCCGAAAGGAGTC (((..(((....)))))) | -11.8 kcal/mol | 26.4 °C |
| GACCTTGGAAACGAGGTC (((((.(....).))))) | -38.9 kcal/mol | 50.9 °C |
| GACGAACGAAAGTTGTC (((.(((....)))))) | -25.8 kcal/mol | 44.9 °C |
| GACGAAGAAATTCGTC ((((((....)))))) | -34.1 kcal/mol | 53.8 °C |
| GACGAAGGAAACTTCATC ((.((((....)))).)) | -14.7 kcal/mol | 26.9 °C |
| GACGAAGGAAACTTCGCC (.(((((....))))).) | -16.8 kcal/mol | 43.7 °C |
| GACGAAGGAAACTTCGTC (((((((....))))))) | -43.9 kcal/mol | 63.5 °C |
| GACGACACGAAAGTGGTC (((..(((....)))))) | -15.3 kcal/mol | 41.2 °C |
| GACGACCGAAAGGTAGTC (((.(((....))).))) | -38.6 kcal/mol | 57.7 °C |
| GACGACCGAAAGGTGTC (((.(((....)))))) | -26.5 kcal/mol | 52.2 °C |

From the array DNA melting data of Ke et al. (doi:10.1101/2024.01.08.574731)
